“And” between values parts separate entries of the source, which are not always exact repeats. Equal entries are not always repeated.
Columns and labels:
[1] = tested on: Rattus norvegicus; assay: Antihypertensive activity in DOCA hypertensive rats was measured as average blood pressure at 25 mg/kg, po before predose
[2] = tested on: Rattus norvegicus; assay: Antihypertensive activity in […] hypertensive rats was measured as average blood pressure at 100 mg/kg, p.o. before predose; format: functional; details: route oral
[3] = tested on: Rattus norvegicus; assay: Antihypertensive activity in DOCA hypertensive rats was measured as average blood pressure at 25 mg/kg, p.o. after 24 hours of postdose-1; details: route oral
[4] = tested on: Rattus norvegicus; assay: Antihypertensive activity in DOCA hypertensive rats was measured as average blood pressure at 25 mg/kg, p.o. after 24 hours of postdose-2; details: route oral
[5] = tested on: Rattus norvegicus; assay: Antihypertensive activity in spontaneously hypertensive rats was measured as average blood pressure at 100 mg/kg, p.o. after 24 hours of postdose-1.; format: functional; details: route oral
Outline: (§1)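 Spontaneously hypertensive rats aged 12 to 16 weeks, in groups of five with systolic pressure of 170 mmHg or more. Oral dosing as a solution or suspension in 0.25% methylcellulose, 5 mL/kg, with a vehicle control group. Tail-cuff systolic pressure was read predose and 4 and 24 h after each of two doses. Values were compared with predose by Student's t test.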

[6] = tested on: Rattus norvegicus; assay: Antihypertensive activity in DOCA hypertensive rats was measured as average blood pressure at 10 mg/kg, p.o. after 4 hours of postdose-1.; details: route oral
[7] = tested on: Rattus norvegicus; assay: Antihypertensive activity in DOCA hypertensive rats was measured as average blood pressure at 10 mg/kg, p.o. before predose; details: route oral
[8] = tested on: Rattus norvegicus; assay: Antihypertensive activity in spontaneously hypertensive rats was measured as average blood pressure at 30 mg/kg, p.o. before predose; format: functional; details: route oral
Outline: as §1

[9] = tested on: Rattus norvegicus; assay: Antihypertensive activity in […] hypertensive rats was measured as average blood pressure at 50 mg/kg, p.o. after 24 hours of postdose-1; format: functional; details: route oral
[10] = tested on: Rattus norvegicus; assay: Antihypertensive activity in […] hypertensive rats was measured as average blood pressure at 100 mg/kg, p.o. after 4 hours of postdose-1; format: functional; details: route oral
[11] = tested on: Rattus norvegicus; assay: Antihypertensive activity in DOCA hypertensive rats was measured as average blood pressure at 10 mg/kg, p.o. after 24 hours of postdose-1; details: route oral
[12] = tested on: Rattus norvegicus; assay: Antihypertensive activity in spontaneously hypertensive rats was measured as average blood pressure at 30 mg/kg, po after 4 hours of postdose-1.; format: functional
Outline: as §1

[13] = tested on: Rattus norvegicus; assay: Antihypertensive activity in spontaneously hypertensive rats was measured as average blood pressure at 10 mg/kg, p.o. after 4 hours of postdose-1.; format: functional; details: route oral
Outline: as §1

[14] = tested on: Rattus norvegicus; assay: Antihypertensive activity in spontaneously hypertensive rats was measured as increase in heart rate at 100 mg/kg peroral dose; (+)=Increased heart rate; format: functional, organism-based; parameters: dose 100 mg/kg
[15] = tested on: Rattus norvegicus; assay: Antihypertensive activity in spontaneously hypertensive rats was measured as average blood pressure at 10 mg/kg, p.o. before predose; format: functional; details: route oral
Outline: as §1

[16] = tested on: Rattus norvegicus; assay: Antihypertensive activity in spontaneously hypertensive rats was measured as increase in heart rate at 30 mg/kg peroral dose; (+)=Increased heart rate; format: functional, organism-based; parameters: dose 30 mg/kg
[17] = tested on: Rattus norvegicus; assay: Antihypertensive activity in spontaneously hypertensive rats was measured as average blood pressure at 100 mg/kg, po after 24 hours of postdose-2; format: functional
Outline: as §1

[18] = tested on: Rattus norvegicus; assay: Antihypertensive activity in spontaneously hypertensive rats was measured as average blood pressure at 30 mg/kg, p.o. after 24 hours of postdose-2; format: functional; details: route oral
Outline: as §1

[19] = tested on: Rattus norvegicus; assay: Antihypertensive activity in […] hypertensive rats was measured as average blood pressure at 100 mg/kg, p.o. after 24 hours of postdose-1; format: functional; details: route oral
[20] = tested on: Rattus norvegicus; assay: Antihypertensive activity in […] hypertensive rats was measured as average blood pressure at 100 mg/kg, p.o. after 4 hours of postdose-1.; format: functional; details: route oral
[21] = tested on: Rattus norvegicus; assay: Antihypertensive activity in […] hypertensive rats was measured as average blood pressure at 50 mg/kg, p.o. before predose; format: functional; details: route oral
[22] = tested on: Rattus norvegicus; assay: Antihypertensive activity in spontaneously hypertensive rats was measured as average blood pressure at 100 mg/kg, p.o. after 4 hours of postdose; format: functional; details: route oral
Outline: as §1

[23] = tested on: Rattus norvegicus; assay: Antihypertensive activity in DOCA hypertensive rats was measured as average blood pressure at 10 mg/kg, p.o. after 4 hours of postdose-2; details: route oral
[24] = tested on: Rattus norvegicus; assay: Antihypertensive activity in spontaneously hypertensive rats was measured as average blood pressure at 30 mg/kg, p.o. after 4 hours of postdose-2; format: functional; details: route oral
Outline: as §1

[25] = tested on: Rattus norvegicus; assay: Antihypertensive activity in […] hypertensive rats was measured as average blood pressure at 50 mg/kg, p.o. after 4 hours of postdose-1; format: functional; details: route oral
[26] = tested on: Rattus norvegicus; assay: Antihypertensive activity in spontaneously hypertensive rats was measured as average blood pressure at 30 mg/kg, p.o. after 24 hours of postdose-1; format: functional; details: route oral
Outline: as §1

[27] = tested on: Rattus norvegicus; assay: Antihypertensive activity in spontaneously hypertensive rats was measured as average blood pressure at 100 mg/kg, p.o. after 4 hours of postdose-2; format: functional; details: route oral
Outline: as §1

[28] = tested on: Rattus norvegicus; assay: Antihypertensive activity in […] hypertensive rats was measured as average blood pressure at 100 mg/kg, p.o. after 24 hours of postdose-2; format: functional; details: route oral
[29] = tested on: Rattus norvegicus; assay: Antihypertensive activity in […] hypertensive rats was measured as average blood pressure at 50 mg/kg, p.o. after 4 hours of postdose-2; format: functional; details: route oral
[30] = tested on: Rattus norvegicus; assay: Antihypertensive activity in […] hypertensive rats was measured as average blood pressure at 50 mg/kg, p.o. after 24 hours of postdose-2; format: functional; details: route oral
[31] = tested on: Rattus norvegicus; assay: Antihypertensive activity in spontaneously hypertensive rats was measured as average blood pressure at 10 mg/kg, p.o. after 24 hours of postdose-1; format: functional; details: route oral
Outline: as §1

[32] = tested on: Rattus norvegicus; assay: Antihypertensive activity in spontaneously hypertensive rats was measured as average blood pressure at 10 mg/kg, p.o. after 4 hours of postdose-2; format: functional; details: route oral
Outline: as §1

[33] = tested on: Rattus norvegicus; assay: Antihypertensive activity in DOCA hypertensive rats was measured as average blood pressure at 10 mg/kg, p.o. after 24 hours of postdose-2; details: route oral
[34] = tested on: Rattus norvegicus; assay: Antihypertensive activity in […] hypertensive rats was measured as average blood pressure at 100 mg/kg, po after 4 hours of postdose-2; format: functional
[35] = tested on: Rattus norvegicus; assay: Antihypertensive activity in DOCA hypertensive rats was measured as average blood pressure at 25 mg/kg, p.o. after 4 hours of postdose-2; details: route oral
[36] = tested on: Rattus norvegicus; assay: Antihypertensive activity in spontaneously hypertensive rats was measured as average blood pressure at 100 mg/kg, p.o. before predose; format: functional; details: route oral
Outline: as §1

[37] = tested on: Rattus norvegicus; assay: Antihypertensive activity in spontaneously hypertensive rats was measured as increase in heart rate at 10 mg/kg peroral dose; (+)=Increased heart rate; format: functional, organism-based; parameters: dose 10 mg/kg
[38] = tested on: Rattus norvegicus; assay: Antihypertensive activity in spontaneously hypertensive rats was measured as average blood pressure at 10 mg/kg, p.o. after 24 hours of postdose-2; format: functional; details: route oral
Outline: as §1

## CC(=O)c1c(-c2ccc(Cl)cc2)c(-c2ccc(Cl)cc2)nn(CCO)c1=O
[1]
  BP: 235 mmHg
[2]
  BP: 222 mmHg and 125 mmHg
[3]
  BP: 191 mmHg
[4]
  BP: 208 mmHg
[5]
  BP: 185 mmHg
[6]
  BP: 191 mmHg
[7]
  BP: 224 mmHg
[8]
  BP: 213 mmHg
[9]
  BP: 184 mmHg
[10]
  BP: 169 mmHg
[11]
  BP: 192 mmHg
[12]
  BP: 200 mmHg
[13]
  BP: 187 mmHg
[14]
  Heart rate: Increased heart rate
[15]
  BP: 202 mmHg
[16]
  Heart rate: Increased heart rate
[17]
  BP: 193 mmHg
[18]
  BP: 206 mmHg
[19]
  BP: 178 mmHg and 125 mmHg
[20]
  BP: 123 mmHg
[21]
  BP: 224 mmHg
[22]
  BP: 173 mmHg
[23]
  BP: 188 mmHg
[24]
  BP: 164 mmHg
[25]
  BP: 171 mmHg
[26]
  BP: 192 mmHg
[27]
  BP: 174 mmHg
[28]
  BP: 195 mmHg and 130 mmHg
[29]
  BP: 182 mmHg
[30]
  BP: 213 mmHg
[31]
  BP: 203 mmHg
[32]
  BP: 191 mmHg
[33]
  BP: 210 mmHg
[34]
  BP: 164 mmHg and 127 mmHg
[35]
  BP: 188 mmHg
[36]
  BP: 218 mmHg
[37]
  Heart rate: Increased heart rate
[38]
  BP: 197 mmHg

From ChEMBL document CHEMBL1121371, “Antihypertensive 5,6-diarylpyridazin-3-ones” (1980)
